The list is not random: actives were taken first. Their share in the collection is about 1.2%.
CSN deneddyl inh: blocks human CSN-mediated cullin deneddylation; Q92905; Purified CSN, SCF-Nedd8-OG deneddylation, fluorescence polarization; inhibition, % at 12.5 µM; actives 0.38% (n = 360,000);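 active = pattern-corrected inhibition above about 35%, with an unprinted fluorescence ratio check between 0.5 and 1.5, limit read from the data, passing the limit was not always enough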
Target sequence (Q92905 whole entry, looked up, one chain of several): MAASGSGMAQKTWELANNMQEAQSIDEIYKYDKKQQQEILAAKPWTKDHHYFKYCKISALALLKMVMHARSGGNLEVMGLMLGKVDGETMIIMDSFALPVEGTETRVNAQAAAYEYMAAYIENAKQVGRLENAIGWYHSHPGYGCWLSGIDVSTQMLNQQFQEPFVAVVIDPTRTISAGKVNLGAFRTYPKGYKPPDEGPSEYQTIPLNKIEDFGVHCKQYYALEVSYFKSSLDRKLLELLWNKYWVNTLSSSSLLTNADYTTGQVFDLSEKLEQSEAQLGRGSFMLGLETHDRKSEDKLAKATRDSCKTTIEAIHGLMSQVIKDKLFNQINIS
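Detection – fluorescence polarization · System – HEK293T-derived human Csn5 enzyme · Controls – substrate-only high control, full reaction low control · Timing – 90 min, room temperature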
HNF4A DNA FP: change in binding of human HNF4 alpha to DNA; activity change, % at 10 µM; P41235; HNF4a-FITC DNA binding, fluorescence polarization, 1 h; AID 1224865; actives 0.3% (n = 360,000); in the data active = activity change above about 30%, passing the limit was not always enough
Rtt109 Vps75: blocks Candida albicans Rtt109/Vps75 acetyltransferase activity; Q5AAJ8; purified Rtt109/Vps75, ThioGlo CoA-SH fluorescence, 4 h; actives 0.16% (n = 330,000); inhibition, % at 34.9 µM; AID 540336;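 active = inhibition of at least 50% in every replicate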
TPT1 inh: blocks Candida albicans tRNA 2'-phosphotransferase. recombinant caTPT1, FP RNA substrate dephosphorylation. inhibition, % at 5 µM. actives 0.81% (n = 300,000);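 active = inhibition above the mean of all tested compounds plus 3 SD, set per screening campaign, cut at about 24% in these data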
TPT1 inh confirm: TPT1 (C. albicans) inhibition, confirmation | shares compounds with TPT1 inh | recombinant caTPT1, fluorescence polarization, RNase T1 coupled | inhibition, % at 5 µM | actives 74% (n = 2,400) | AID 2149;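 active = inhibition above the primary screen limit, the mean inhibition of all tested compounds plus 3 SD, cut at about 25% in these data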
RNase T1 inh: counter-screen for TPT1 inhibitors: inhibitors of Aspergillus oryzae RNase T1. RNase T1 cleavage, fluorescence polarization, 1536-well. actives 83% (n = 2,400). shares compounds with TPT1 inh. inhibition, % at 5 µM;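 active = inhibition above the solvent-only control well mean plus 3 SD, limit set per screening run, cut at about 23% in these data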;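 also: inhibitors block cleavage so intact labeled substrate keeps polarization high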
Target sequence (P00651 whole entry, looked up): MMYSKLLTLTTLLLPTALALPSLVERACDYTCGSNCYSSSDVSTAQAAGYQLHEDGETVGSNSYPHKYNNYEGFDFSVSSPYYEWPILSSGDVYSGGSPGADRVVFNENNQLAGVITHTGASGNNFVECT
A number is an active result.

Screening Cc1ccc(C(=O)NCC(=O)OCCOc2cccc(Cl)c2)cc1 returned CSN deneddyl inh inactive, HNF4A DNA FP inactive, Rtt109 Vps75 inactive and TPT1 inh inactive.
For O=C(Nc1cccc(-c2nc3ncccc3o2)c1)c1cc2ccccc2o1 the results were CSN deneddyl inh inactive, HNF4A DNA FP inactive, Rtt109 Vps75 inactive and TPT1 inh inactive.
Screening Cc1cccc(C(=O)N[C@H](C(=O)NCCc2ccc(Cl)cc2)C(C)C)c1 returned CSN deneddyl inh inactive, HNF4A DNA FP inactive, Rtt109 Vps75 inactive and TPT1 inh inactive.
Screening CC(=O)N1CCN(S(=O)(=O)c2cccc(C(=O)N(Cc3ccccc3)c3ccc(C)cc3)c2)CC1 returned CSN deneddyl inh inactive, HNF4A DNA FP inactive, Rtt109 Vps75 inactive and TPT1 inh inactive.
For CCOc1ccc(/C=C/C(=O)c2c(O)c3ccccc3oc2=O)cc1 the results were CSN deneddyl inh inactive, HNF4A DNA FP inactive, Rtt109 Vps75 inactive and TPT1 inh inactive.
CCn1ccc(C(=O)Nc2ncc(C)s2)n1 was read as CSN deneddyl inh inactive, HNF4A DNA FP inactive, Rtt109 Vps75 inactive and TPT1 inh inactive.
For N#Cc1c(NC(=O)CSc2nnc(-c3ccncc3)n2CC2CCCO2)sc2c1CCCC2 (centres undefined) the results were CSN deneddyl inh inactive, HNF4A DNA FP inactive, Rtt109 Vps75 inactive, TPT1 inh 115, TPT1 inh confirm inactive and RNase T1 inh inactive.
Screening Cc1csc(N=Nc2ccc(N(C)C)cc2)[n+]1[O-] returned CSN deneddyl inh inactive and HNF4A DNA FP inactive.
Screening Clc1ccc(OCCn2ccnc2)cc1Cl returned CSN deneddyl inh inactive, HNF4A DNA FP inactive, Rtt109 Vps75 inactive, TPT1 inh 59.7, TPT1 inh confirm inactive and RNase T1 inh inactive.
`C[C@@H]1CN([C@@H](C)CO)C(=O)c2cc(Br)cnc2O[C@H]1CN(C)C(=O)c1ccccc1F` gave CSN deneddyl inh inactive and HNF4A DNA FP inactive.
COc1cc(N2CCCC2)c(OC)cc1/C=C(/C#N)c1ccc(F)cc1 was read as CSN deneddyl inh inactive, HNF4A DNA FP inactive, Rtt109 Vps75 inactive, TPT1 inh 143, TPT1 inh confirm 132 and RNase T1 inh 134.
`COC(=O)c1ccc(N2NC(=O)/C(=C/c3cc(OC)c(O)c(OC)c3)C2=O)cc1` gave CSN deneddyl inh inactive, HNF4A DNA FP inactive, Rtt109 Vps75 inactive, TPT1 inh 103, TPT1 inh confirm 99 and RNase T1 inh 121.
For O=c1c[n+]([O-])c2ccccc2n1OCc1ccccn1 the results were CSN deneddyl inh inactive, HNF4A DNA FP inactive, Rtt109 Vps75 inactive, TPT1 inh 26, TPT1 inh confirm inactive and RNase T1 inh inactive.
`CC(C)Oc1ccc(C2C(C#N)=C(N)Oc3c2oc(CO)cc3=O)cc1` (centres undefined) gave CSN deneddyl inh inactive, HNF4A DNA FP inactive, Rtt109 Vps75 inactive, TPT1 inh 36, TPT1 inh confirm inactive and RNase T1 inh inactive.
For O=C1/C(=C/N(C(=O)c2ccco2)c2ccc(Br)cc2)Sc2ccccc21 the results were CSN deneddyl inh inactive, HNF4A DNA FP inactive, Rtt109 Vps75 inactive, TPT1 inh 70.3, TPT1 inh confirm 71.0 and RNase T1 inh 84.8.
For CC(=O)c1sc(N/N=C\c2ccccc2O)nc1C the results were CSN deneddyl inh inactive, HNF4A DNA FP 35, Rtt109 Vps75 inactive, TPT1 inh 136, TPT1 inh confirm 118 and RNase T1 inh 115.
`Cc1csc(NC(=O)c2sc3nc(-c4cccs4)ccc3c2N)n1` gave TPT1 inh 26.7, TPT1 inh confirm 25.8 and RNase T1 inh 40.9.
Screening O=C(CSc1nnc(-c2c[nH]c3ccccc23)n1C1CC1)NC1CCS(=O)(=O)C1 (centres undefined) returned CSN deneddyl inh inactive and HNF4A DNA FP inactive.
`C(=N\NC1=Nc2cccc3cccc1c23)/c1cccnc1` gave CSN deneddyl inh inactive, HNF4A DNA FP 40.5, Rtt109 Vps75 inactive, TPT1 inh 26.3, TPT1 inh confirm 41.2 and RNase T1 inh 55.7.
CN(C)c1ccc(/C=C2\N=C(c3ccc(Cl)c([N+](=O)[O-])c3)NC2=O)cc1 was read as CSN deneddyl inh inactive, HNF4A DNA FP inactive, TPT1 inh 53, TPT1 inh confirm 86 and RNase T1 inh 94.
`O=C1CC=Nc2ccc([N+](=O)[O-])cc21` gave CSN deneddyl inh inactive and HNF4A DNA FP inactive.
Screening O=C(NN1C(=O)/C(=C\c2ccc(O)c([N+](=O)[O-])c2)SC1=S)c1ccccc1Cl returned CSN deneddyl inh inactive, HNF4A DNA FP inactive, Rtt109 Vps75 inactive, TPT1 inh 49, TPT1 inh confirm 53 and RNase T1 inh 63.
Screening CC1(c2nnc(-c3ccc(Cl)cc3)o2)CC(c2ccc(Cl)cc2)=NO1 (centres undefined) returned CSN deneddyl inh inactive, HNF4A DNA FP inactive, Rtt109 Vps75 inactive and TPT1 inh inactive.
COc1ccc2c(c1)cc(C(=O)N/N=C/c1c(O)c(C(=O)O)cc3ccccc13)n2C was read as CSN deneddyl inh inactive, HNF4A DNA FP inactive, Rtt109 Vps75 inactive, TPT1 inh 51.3, TPT1 inh confirm 59.7 and RNase T1 inh 64.9.
Screening O=C(COc1ccccc1Cl)NCCNC(=O)c1cccnc1 returned CSN deneddyl inh inactive, HNF4A DNA FP inactive, Rtt109 Vps75 inactive and TPT1 inh inactive.
`O=C(Nc1ccccc1)c1ccc(NCCc2ccccc2)c([N+](=O)[O-])c1` gave CSN deneddyl inh inactive, HNF4A DNA FP inactive, Rtt109 Vps75 inactive, TPT1 inh 45.4, TPT1 inh confirm 104.9 and RNase T1 inh 115.1.
CN(C)S(=O)(=O)n1cc(/C=C(\NC(=O)c2ccccc2Cl)C(=O)N2CCOCC2)c2ccccc21 was read as CSN deneddyl inh inactive, HNF4A DNA FP inactive, Rtt109 Vps75 inactive and TPT1 inh inactive.
`Cn1cc(/C=C2\SC(=O)NC2=S)c2ccccc21` gave CSN deneddyl inh inactive, HNF4A DNA FP inactive, Rtt109 Vps75 inactive and TPT1 inh inactive.
N#CC1=C(N)n2c(s/c(=C\c3ccco3)c2=O)=C(C#N)C1c1ccco1 (centres undefined) was read as CSN deneddyl inh inactive, HNF4A DNA FP inactive, Rtt109 Vps75 inconclusive and TPT1 inh inactive.
`CCn1c(CCNC(=O)c2ccc(Cl)c(Cl)c2)nnc1SCCOc1ccc(OC)cc1` gave CSN deneddyl inh inactive, HNF4A DNA FP inactive, Rtt109 Vps75 inactive, TPT1 inh 25, TPT1 inh confirm inactive and RNase T1 inh inactive.
Screening COc1ccc(C2C(C#N)=C(N)N(c3sc4c(c3C#N)CCCC4)C3=C2C(=O)CC(C)(C)C3)cc1OC (centres undefined) returned CSN deneddyl inh inactive, HNF4A DNA FP inactive, Rtt109 Vps75 inactive, TPT1 inh 28.3, TPT1 inh confirm inactive and RNase T1 inh inactive.
Screening COCCC(=O)N1CCC(Oc2ccc(C(=O)N3CCC(N(C)C)C3)cc2)CC1 (centres undefined) returned CSN deneddyl inh inactive, HNF4A DNA FP inactive, Rtt109 Vps75 inactive and TPT1 inh inactive.
CCOC(=O)c1ccc(/C=C2/C=C(c3ccccc3)N(c3ccc(Cl)c(C(=O)O)c3)C2=O)cc1 was read as CSN deneddyl inh inactive, HNF4A DNA FP inactive, Rtt109 Vps75 inactive, TPT1 inh 62, TPT1 inh confirm 74 and RNase T1 inh 80.
For CCNS(=O)(=O)c1ccc(Br)c(C(=O)OC(C)C(=O)NCC2CCCCC2)c1 (centres undefined) the results were CSN deneddyl inh inactive, HNF4A DNA FP inactive and Rtt109 Vps75 inactive.

Screening results as filed in PubChem BioAssay.
